Measured values reported in ChEMBL document CHEMBL5058577, “EUbOPEN Chemogenomics Library 2 (Multiplex)” (2022).

Tested on: Fibroblast
Assay: Multiplex assay against human fibroblast
Format: toxicity, cell-based
Procedure, shortened: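 Hoechst33342, BioTracker Green Microtubule Cytoskeleton Dye, MitoTracker Red and Annexin V Alexa Fluor 680 were added to live cells at seeding, and imaging on a CQ1 microscope at 37°C and 5% CO2 followed compound addition. Gating by CellPathfinder machine learning separated cells into Hoechst high-intensity objects or normal cells, then normal cells into healthy, pyknosed or fragmented nuclei, then pyknosed cells into mitotic or apoptotic. Per cents of healthy-nucleus cells are reported for the tubulin, mitochondrial-mass and membrane-permeability phenotypes.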

[1] = 12 h, 1 µM, compound concentration 1 uM, replicate 1
[2] = 12 h, 1 µM, compound concentration 1 uM, replicate 2
[3] = 12 h, 10 µM, compound concentration 10 uM, replicate 1
[4] = 12 h, 10 µM, compound concentration 10 uM, replicate 2
[5] = 24 h, 1 µM, compound concentration 1 uM, replicate 1
[6] = 24 h, 1 µM, compound concentration 1 uM, replicate 2
[7] = 24 h, 10 µM, compound concentration 10 uM, replicate 1
[8] = 24 h, 10 µM, compound concentration 10 uM, replicate 2
[9] = 48 h, 1 µM, compound concentration 1 uM, replicate 1
[10] = 48 h, 1 µM, compound concentration 1 uM, replicate 2
[11] = 48 h, 10 µM, compound concentration 10 uM, replicate 1
[12] = 48 h, 10 µM, compound concentration 10 uM, replicate 2

COc1c(Nc2ccc(S(C)(=O)=O)nc2C)ncnc1OC1CCN(C(=O)OC(C)C)CC1 [ADP-597]
Population Apoptotic (%) [1]: 57% | Population Fragmented Nuclei (%) [1]: 14% | Population Healthy Nuclei (%) [1]: 71% | Population Hoechst High Intensity Objects (%) [1]: 3% | Population Membrane Permeable-Phenotype (%) [1]: 0% | Population Mitochondria Different-Phenotype (%) [1]: 10% | Population Mitotic Cells (%) [1]: 42% | Population Normal (%) [1]: 96% | Population Pyknosed Nuclei (%) [1]: 14% | Population Tubulin-Different-Phenotype (%) [1]: 34% | Total Cell Count [1]: 133 | Population Apoptotic (%) [2]: 42% | Population Fragmented Nuclei (%) [2]: 27% | Population Healthy Nuclei (%) [2]: 40% | Population Hoechst High Intensity Objects (%) [2]: 4% | Population Membrane Permeable-Phenotype (%) [2]: 2% | Population Mitochondria Different-Phenotype (%) [2]: 7% | Population Mitotic Cells (%) [2]: 57% | Population Normal (%) [2]: 95% | Population Pyknosed Nuclei (%) [2]: 33% | Population Tubulin-Different-Phenotype (%) [2]: 27% | Total Cell Count [2]: 105 | Population Apoptotic (%) [3]: 44% | Population Fragmented Nuclei (%) [3]: 21% | Population Healthy Nuclei (%) [3]: 58% | Population Hoechst High Intensity Objects (%) [3]: 2% | Population Membrane Permeable-Phenotype (%) [3]: 0% | Population Mitochondria Different-Phenotype (%) [3]: 15% | Population Mitotic Cells (%) [3]: 56% | Population Normal (%) [3]: 97% | Population Pyknosed Nuclei (%) [3]: 20% | Population Tubulin-Different-Phenotype (%) [3]: 54% | Total Cell Count [3]: 127 | Population Apoptotic (%) [4]: 39% | Population Fragmented Nuclei (%) [4]: 43% | Population Healthy Nuclei (%) [4]: 27% | Population Membrane Permeable-Phenotype (%) [4]: 11% | Population Mitochondria Different-Phenotype (%) [4]: 14% | Population Mitotic Cells (%) [4]: 60% | Population Normal (%) [4]: 98% | Population Pyknosed Nuclei (%) [4]: 28% | Population Tubulin-Different-Phenotype (%) [4]: 77% | Total Cell Count [4]: 100 | Population Apoptotic (%) [5]: 47% | Population Fragmented Nuclei (%) [5]: 17% | Population Healthy Nuclei (%) [5]: 67% | Population Hoechst High Intensity Objects (%) [5]: 4% | Population Membrane Permeable-Phenotype (%) [5]: 0% | Population Mitochondria Different-Phenotype (%) [5]: 1% | Population Mitotic Cells (%) [5]: 52% | Population Normal (%) [5]: 95% | Population Pyknosed Nuclei (%) [5]: 15% | Population Tubulin-Different-Phenotype (%) [5]: 27% | Total Cell Count [5]: 146 | Population Apoptotic (%) [6]: 37% | Population Fragmented Nuclei (%) [6]: 25% | Population Healthy Nuclei (%) [6]: 50% | Population Hoechst High Intensity Objects (%) [6]: 10% | Population Membrane Permeable-Phenotype (%) [6]: 10% | Population Mitochondria Different-Phenotype (%) [6]: 2% | Population Mitotic Cells (%) [6]: 62% | Population Normal (%) [6]: 89% | Population Pyknosed Nuclei (%) [6]: 24% | Population Tubulin-Different-Phenotype (%) [6]: 48% | Total Cell Count [6]: 109 | Population Apoptotic (%) [7]: 52% | Population Fragmented Nuclei (%) [7]: 20% | Population Healthy Nuclei (%) [7]: 60% | Population Hoechst High Intensity Objects (%) [7]: 5% | Population Membrane Permeable-Phenotype (%) [7]: 0% | Population Mitochondria Different-Phenotype (%) [7]: 5% | Population Mitotic Cells (%) [7]: 47% | Population Normal (%) [7]: 94% | Population Pyknosed Nuclei (%) [7]: 18% | Population Tubulin-Different-Phenotype (%) [7]: 41% | Total Cell Count [7]: 131 | Population Apoptotic (%) [8]: 27% | Population Fragmented Nuclei (%) [8]: 49% | Population Healthy Nuclei (%) [8]: 31% | Population Hoechst High Intensity Objects (%) [8]: 6% | Population Membrane Permeable-Phenotype (%) [8]: 10% | Population Mitochondria Different-Phenotype (%) [8]: 3% | Population Mitotic Cells (%) [8]: 72% | Population Normal (%) [8]: 93% | Population Pyknosed Nuclei (%) [8]: 19% | Population Tubulin-Different-Phenotype (%) [8]: 75% | Total Cell Count [8]: 99 | Population Apoptotic (%) [9]: 64% | Population Fragmented Nuclei (%) [9]: 25% | Population Healthy Nuclei (%) [9]: 63% | Population Hoechst High Intensity Objects (%) [9]: 2% | Population Membrane Permeable-Phenotype (%) [9]: 0% | Population Mitochondria Different-Phenotype (%) [9]: 4% | Population Mitotic Cells (%) [9]: 35% | Population Normal (%) [9]: 97% | Population Pyknosed Nuclei (%) [9]: 11% | Population Tubulin-Different-Phenotype (%) [9]: 30% | Total Cell Count [9]: 152 | Population Apoptotic (%) [10]: 42% | Population Fragmented Nuclei (%) [10]: 28% | Population Healthy Nuclei (%) [10]: 51% | Population Hoechst High Intensity Objects (%) [10]: 9% | Population Membrane Permeable-Phenotype (%) [10]: 2% | Population Mitochondria Different-Phenotype (%) [10]: 0% | Population Mitotic Cells (%) [10]: 57% | Population Normal (%) [10]: 90% | Population Pyknosed Nuclei (%) [10]: 20% | Population Tubulin-Different-Phenotype (%) [10]: 59% | Total Cell Count [10]: 102 | Population Apoptotic (%) [11]: 73% | Population Fragmented Nuclei (%) [11]: 29% | Population Healthy Nuclei (%) [11]: 58% | Population Hoechst High Intensity Objects (%) [11]: 8% | Population Membrane Permeable-Phenotype (%) [11]: 0% | Population Mitochondria Different-Phenotype (%) [11]: 20% | Population Mitotic Cells (%) [11]: 26% | Population Normal (%) [11]: 91% | Population Pyknosed Nuclei (%) [11]: 12% | Population Tubulin-Different-Phenotype (%) [11]: 57% | Total Cell Count [11]: 131 | Population Apoptotic (%) [12]: 75% | Population Fragmented Nuclei (%) [12]: 56% | Population Healthy Nuclei (%) [12]: 36% | Population Hoechst High Intensity Objects (%) [12]: 2% | Population Membrane Permeable-Phenotype (%) [12]: 2% | Population Mitochondria Different-Phenotype (%) [12]: 18% | Population Mitotic Cells (%) [12]: 25% | Population Normal (%) [12]: 97% | Population Pyknosed Nuclei (%) [12]: 7% | Population Tubulin-Different-Phenotype (%) [12]: 84% | Total Cell Count [12]: 108
